Reference: paper PMC8669716 (ACS Pharmacology & Translational Science, 2021)
Values belong to the compound of their own block, whether it stands above or below them.

Experiments:
[1] = tested on: SCLC cell line NCI-H510A; experiment: SCLC cell viability; assay type: cell-based; details: Homo sapiens, 240 h, read-out: EC50 viability NCI-H510A
[2] = target: T1, human recombinant LSD1 enzyme (Homo sapiens, UniProt O60341); experiment: LSD1 HTRF assay; assay type: biochemical
[3] = target: recombinant LSD1 / GFI1B SNAG domain peptide interaction (Homo sapiens, UniProt O60341); experiment: GFI1B-peptide/LSD1 interaction assay; assay type: binding; details: 2 μM, 200 nM, 20 nM and 2 nM
[4] = target: T1, human recombinant LSD1 enzyme; details: incubation at 10-fold IC50, 100-fold dilution
[5] = Stability in aqueous buffer; assay type: physicochemical; details: aqueous buffer at 37 °C, LCMS, day 6
In short: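 A 20 mM DMSO solution of test compound was diluted with PBS and held at 37 °C. Samples were analysed by LCMS at T = 0, 4 and 6 days, using one of three compound-specific HPLC method conditions.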

[6] = target: T1, human recombinant LSD1 enzyme; experiment: LSD1 peroxidase; assay type: biochemical
[7] = target: INSM1/LSD1 interaction in NCI-H510A cells (Homo sapiens, UniProt O60341); experiment: INSM1/LSD1 interaction ELISA on NCI-H510A lysates; assay type: cell-based; details: 24 h, 2000, 200, 20 and 2 nM
[8] = target: LSD1 in NCI-H510A cells (Homo sapiens, UniProt O60341); experiment: LSD1 target engagement; assay type: cell-based; details: 24 h, 2000, 200, 20 and 2 nM
[9] = tested on: CD11b induction in THP-1 cells; experiment: AML differentiation: CD11b by flow cytometry; assay type: cell-based; details: THP-1, 0.02 to 2000 nM, 96 h
[10] = target: T2, human recombinant LSD2 enzyme (Homo sapiens, UniProt Q8NB78); experiment: LSD2 HTRF assay; assay type: biochemical; details: read-out: LSD2 inhibition
T2 sequence (Q8NB78 1-822): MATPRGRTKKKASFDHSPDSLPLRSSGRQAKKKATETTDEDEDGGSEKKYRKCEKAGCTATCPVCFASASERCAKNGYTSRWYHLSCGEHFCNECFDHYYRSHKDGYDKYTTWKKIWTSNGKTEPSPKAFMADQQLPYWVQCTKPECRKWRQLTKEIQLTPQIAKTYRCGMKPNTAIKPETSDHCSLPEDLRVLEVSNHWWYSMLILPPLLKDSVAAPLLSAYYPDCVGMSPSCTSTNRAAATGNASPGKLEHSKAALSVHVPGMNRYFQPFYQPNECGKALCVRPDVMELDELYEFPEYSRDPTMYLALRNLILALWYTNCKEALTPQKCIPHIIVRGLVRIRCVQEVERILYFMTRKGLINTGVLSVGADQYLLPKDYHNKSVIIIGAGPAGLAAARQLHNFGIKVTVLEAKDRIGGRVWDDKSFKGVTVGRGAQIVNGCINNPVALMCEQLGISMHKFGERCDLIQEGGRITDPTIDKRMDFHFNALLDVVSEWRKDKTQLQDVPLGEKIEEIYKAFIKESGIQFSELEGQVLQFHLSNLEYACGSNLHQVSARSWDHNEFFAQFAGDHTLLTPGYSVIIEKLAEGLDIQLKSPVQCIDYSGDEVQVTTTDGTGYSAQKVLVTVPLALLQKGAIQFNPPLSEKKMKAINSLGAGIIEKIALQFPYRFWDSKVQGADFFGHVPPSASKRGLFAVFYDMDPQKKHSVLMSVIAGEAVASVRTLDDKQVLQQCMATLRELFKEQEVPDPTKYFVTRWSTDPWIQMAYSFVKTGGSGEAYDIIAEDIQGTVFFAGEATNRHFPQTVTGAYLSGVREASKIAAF

[11] = tested on: GRP gene expression in NCI-H510A cells; experiment: GRP gene expression by qRT-PCR; assay type: cell-based; details: 6 days, 2000, 200, 20 and 2 nM
In short: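 NCI-H510A SCLC cells (mycoplasma-free) seeded at 0.5 million per 5 mL complete RPMI-1640 (10% FBS, 2 mM l-glutamine). They were treated with test compound at 2000, 200, 20 and 2 nM for 6 days at 37 °C, 5% CO2. Pellets of 0.5 million cells were PBS-washed and stored at −80 °C, then total RNA was extracted for qRT-PCR of GRP; N = 1, n = 3.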

[12] = tested on: AML cell line TF-1a; experiment: AML cell viability; assay type: cell-based; details: for EC50: TF-1a, read-out: EC50 viability, AML cell lines
[13] = target: LSD1 in MV(4;11) cells (Homo sapiens, UniProt O60341); experiment: LSD1 target engagement; assay type: cell-based; details: 24 h, 2000, 200, 20 and 2 nM
[14] = tested on: SCLC patients; details: cited from earlier work
[15] = tested on: RR-AML patients; details: cited from earlier work
[16] = cited from earlier work

EC50 [1]: 184 nM | IC50 ([2]; LSD1 IC50, HTRF assay): 1300 nM | recovery of LSD1 activity upon jump dilution [4]: 62% | T = 6 days purity (parent compound remaining) [5]: 72% | IC50 [6]: 2400 nM | disruption of LSD1/INSM1 PPI [7]: totally inactive | inhibition at 10 µM [10]: < 50%
Compound: C/C(=N\NC(=O)c1cccc(S(=O)(=O)N2CCN(C)CC2)c1)c1cc(Cl)ccc1O [seclidemstat]
disruption of LSD1/GFI1B interaction [3]: does not disrupt the LSD1/GFI1B interaction | LSD1 TE [8]: did not show any significant LSD1 TE at the concentrations tested | induction of CD11b marker [9]: does not induce the CD11b marker | effect on GRP expression [11]: does not impact GRP expression

EC50 [1]: > 2000 nM | T = 6 days purity (parent compound remaining) [5]: 4%
Compound: NNCCc1ccccc1 [phenelzine]
EC50 [12]: > 2000 nM

Compound: c1ccc([C@@H]2C[C@H]2NC2CCNCC2)cc1 [OG-668]
EC50 [1]: 1.17 nM | disruption of LSD1/GFI1B interaction [3]: shows reduction of the LSD1/GFI1B interaction in the 2 μM to 2 nM range | disruption of LSD1/INSM1 PPI [7]: reduction of the LSD1/INSM1 interaction at all four concentrations | LSD1 TE [13]: high LSD1 TE at all concentrations tested | effect on GRP expression [11]: reduce GRP expression at all concentrations

EC50 [1]: > 2000 nM
Compound: C#CCN(C)Cc1ccccc1 [pargyline]
EC50 [12]: > 2000 nM

fold less active than iadademstat in the LSD1 HTRF assay [2]: 491 fold
Compound: O=C(O)c1ccc(CN2CCC(CN[C@@H]3C[C@H]3c3ccccc3)CC2)cc1 [GSK-2879552]
G3/4 encephalopathy [14]: 10% | fold less active than iadademstat in the (TF-1a) AML viability assays [12]: 849 fold

EC50 [1]: 0.16 nM
Compound: N[C@H]1CC[C@H](N[C@@H]2C[C@H]2c2ccccc2)CC1 [iadademstat]
effect on GRP expression [11]: most potently inhibits the expression of the neuroendocrine biomarker (including at 2 nM) | safety and tolerability [15]: safe and well-tolerated

EC50 [1]: 1.77 nM
Compound: COc1ccc(-c2c(-c3ccc(C#N)c(F)c3)nc(N3CCC(N)CC3)n(C)c2=O)cc1F [pulrodemstat]
half-life ([16]; humans): ≈ 70 h | adverse events reported ([16]; monotherapy): Thrombocytopenia and neutropenia events

fold less active than iadademstat in the LSD1 HTRF assay [2]: 174 fold
Compound: CN1CCN(C(=O)[C@H](CCCN[C@@H]2C[C@H]2c2ccc(F)cc2)NC(=O)c2ccc(-n3ccnn3)cc2)CC1 [bomedemstat]
fold less active than iadademstat in the (TF-1a) AML viability assays [12]: 345 fold
